Results published in PubChem BioAssay.
A number with no mark means an inactive call. Records with an inconclusive call do not appear. Activity calls are given as the source filed them.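 The calls were made as follows, unless noted: active = viability increase at or above a cutoff of the median across tested compounds plus 3 SD (cut at about 8.5% in these data, passing the limit was not always enough); inconclusive = some gains above the cutoff, reason not given; inactive = the rest.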

Tests used:
[1] = S. cerevisiae growth inhibition in permissive medium (OD615), pilot counter-assay for S. cerevisiae lifespan shortening project, permissive growth control (AID 705;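 active = growth inhibition above 25% in both replicates, a cutoff set 3 SD above the mean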); conditions: OD615, 24 h, at 10 µM, stronger effect = higher value
Procedure, shortened: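 System: Engineered DeaD yeast | Buffer or medium: SC raffinose/galactose permissive medium | Doses: 10 µM single dose, 0.25% DMSO | Times: 24 h exposure, 30 °C | Measured by: OD615 turbidity read | Read-out: Yeast growth inhibition indicated by reduced 24 h OD615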

[2] = S. cerevisiae growth inhibition in restrictive medium, OD615, pilot screen, restrictive growth control, yeast lifespan reduction project (AID 706;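 active = growth inhibition above a set limit, 3 SD over mean compound inhibition, in both replicates, cut at about 43% in these data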;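 also: modified DeaD lifespan yeast strain shifted to restrictive glucose medium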); conditions: OD615, 48 h, at 10 µM, stronger effect = higher value
Procedure, shortened: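 Assay system: engineered S. cerevisiae DeaD strain; Buffer or medium: CSMM-D glucose medium; Dosing: 10 µM compound, 0.25% DMSO; Times: cell pre-growth 4 h, compound exposure 48 h, 30 °C; Detection: absorbance (optical density) measured at 615 nm.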

[3] = doxorubicin toxicity protection in MRP-1 cells – H69AR cells, CellTiter-Glo, duplicate, MRP-1 activator project, pilot screen (AID 807); conditions: H69AR viability with doxorubicin, CellTiter-Glo luminescence; at 10 µM; stronger effect = higher value;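 also: compound pretreatment 18-22 h then 72 h combined with doxorubicin; 0% = doxorubicin alone and 100% = vehicle without doxorubicin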
[4] = viability of HCT116 without oncogenic beta-catenin – human colon tumor cells, pilot screen (AID 823;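 active = cell viability at or below a set limit in both duplicate runs, the limit being the all-compound median minus 4 SD, cut at about 23% in these data, passing the limit was not always enough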;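 also: 0% = wells killed by 20 µM Hyamine and 100% = untreated DMSO cell wells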); conditions: HCT116 beta-catenin knockout viability, CellTiter-Glo, 60 h; at 10 µM; stronger effect = lower value
[5] = viability of PTEN-null HCT116 cells – cell-based, HCT116 clonal line, CellTiter-Glo, pilot screen (AID 824;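 active = viability at or below 27.92% in each of two runs, the all-compound median minus 4 SD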;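 also: 0% = 20 µM Hyamine control and 100% = vehicle cell control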); conditions: HCT116 PTEN-deleted viability, 60 h, at 10 µM, stronger effect = lower value
[6] = RAM pathway blockade in budding yeast – dse1pr::URA3 reporter, 5-FOA selection, pilot screen (AID 869;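 active = inhibition over a set limit, the all-compound mean plus 3 SD, in both replicate runs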;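 also: 0% = DMSO wells with no growth and 100% = 10 µM 1-NA-PP1 with full growth; RAM network block rescues cells from 5-FOA so hits raise OD615 growth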); conditions: S. cerevisiae dse1pr::URA3 5-FOA growth, OD615, 2 d; at 10 µM; stronger effect = higher value; strain carries analog-sensitive mutant Cbk1 kinase
[7] = RAM signaling pathway blockade in yeast – S. cerevisiae, Pdr1DBD-CYC8 efflux-inhibited sensitized strain, primary screen (AID 1298;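 active = RAM network inhibition above 8.4% in each of two replicates, 3 SD over the compound average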;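 also: 0% = DMSO untreated cells without growth and 100% = 10 µM 1-NA-PP1 full growth; higher means more yeast growth rescued from 5-FOA killing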); conditions: S. cerevisiae cbk1-as DSE1-URA3 strain, 5-FOA growth OD615, 2 d; at 50 µM; stronger effect = higher value

Row | Structure (SMILES) | growth inhibition [1] [%] | growth inhibition [2] [%] | viability increase [3] [%] | viability [4] | viability [5] | inhibition [6] [%] | RAM network inhibition [7] [%]
1 | CCOCCn1c(SCc2ccc(C)cc2)nc2c1c(=O)[nH]c(=O)n2C | -5.33 | 3.62 | -3.46 | 92.5% | 95.1% | 1.49 | 4.28
2 | Cc1cc2nc(-c3cccc(NC(=O)c4ccc(Br)o4)c3C)oc2cc1C | -0.715 | -9.59 | 3.53 | 87% | 84.2% | 2.33 | 2.65
3 | CCOC(=O)C1=C(C)NC2=C(C(=O)CCC2)C1c1cc(OC)ccc1OC (stereo not drawn) | -10.6 | -12.8 | -1.47 | 94.1% | 96.3% | 1.73 | 7.52
4 | CC(=O)NCC(=O)OCC(=O)c1ccc(C)cc1 | 1.93 | -5.04 | -0.54 | 97.6% | 94.9% | 1.21 | -0.06
5 | O=C(CNC(=O)c1ccccc1F)NC1CC1 | -8.56 | -2.84 | -2.87 | 99.3% | 96.4% | 0.76 | 6.17
6 | CCOC(=O)c1cccc(NC(=O)CCS(=O)(=O)c2cccc3nsnc23)c1 | -0.82 | -22 | -3.74 | 100% | 97% | 0.99 | 2.43
7 | C=CCn1c(C(C)NC(=O)COC)nc2ccccc21 (stereo not drawn) | -2.42 | -4.71 | -2.08 | 98.7% | 96.2% | 0.935 | 3.54
8 | Cc1noc(/C=C/N(C)C)c1S(=O)(=O)N1CCN(c2ccccc2)CC1 | -14.8 | -3.67 | -2.94 | 95.9% | 90.8% | 2.37 | 7.31
9 | Cn1c(=O)c2nc(-c3ccc(Cl)cc3Cl)oc2c2ccccc21 | -12.5 | -0.105 | -3.1 | 81.1% | 77.6% | 2.31 | 3.74
10 | CCOC(=O)N1CCN(C(=O)CN(c2ccc(Oc3ccccc3)cc2)S(C)(=O)=O)CC1 | -5.22 | -15.6 | -2 | 75.2% | 66.2% | 0.265 | 2.44
11 | Nc1c(C(=O)CCC(=O)O)oc2ccc(Cl)cc12 | 5.78 | -0.24 | -2.01 | 100% | 99.4% | 0.635 | 5.46
12 | CCS(=O)(=O)NCC(c1cccnc1)N1CCN(c2ccccc2OC)CC1 (stereo not drawn) | -2.57 | -3.32 | -0.33 | 98.3% | 105% | 1.11 | 3.37
13 | C=CCOC(=O)COc1ccc2c(C)c(C)c(=O)oc2c1 | -17.9 | -6.88 | 0.26 | 96.6% | 95.9% | 0.765 | 4.38
14 | FC(F)C(F)(F)C1=CC(c2ccccc2)=NCCN1 | -9.88 | -17.6 | -1.16 | 96.7% | 85.5% | 1.59 | 2.09
15 | COCCCN(C(=O)Nc1ccccc1)C(C)c1ccncc1 (stereo not drawn) | 2.64 | -0.975 | -1.88 | 101% | 94.3% | 1.18 | 3.28
16 | O=C(O)CCc1n[nH]c(=S)[nH]c1=O | -5.76 | -17.3 | -1.6 | 102% | 106% | 0.76 | -0.69
17 | C=CCOC(=O)CCP(=O)(CCC(=O)OCC=C)c1ccccc1 | 5.05 | 1.05 | -1.13 | 96.5% | 98.8% | -0.22 | -1.29
18 | COc1cc(C(=O)Oc2c(CN3CCOCC3)cc(Cl)c3cccnc23)cc(OC)c1OC | -8.94 | -33.1 | -8.41 | 6.72% (active) | 4.81% (active) | 1.09 | 0.27
19 | COc1cccc(C2c3c(oc4ccccc4c3=O)C(=O)N2CCCN2CCOCC2)c1 (stereo not drawn) | -10.5 | -5.13 | -3.16 | 95.1% | 93.1% | 1.13 | 2.84
20 | CCN(CC)CCCNC(=O)Cn1cc2c(n1)CCC(C)C2 (stereo not drawn) | -3.44 | -0.585 | -1.22 | 96.9% | 98.1% | 2.05 | 2.3
21 | CCn1c(SCC(=O)NCCOc2ccccc2)nc2ccccc2c1=O | -0.73 | -21.3 | -1.87 | 93.8% | 92.6% | 1.08 | 4.35
22 | CC1CCN(C(=O)C(Cc2ccccc2)NS(=O)(=O)c2ccc3c(c2)oc(=O)n3C)CC1 (stereo not drawn) | -12.5 | -17.6 | -1.4 | 104% | 94.1% | 1.85 | 8.04
23 | COc1ccc(NC(=O)c2c(NC(=O)CNCc3ccco3)sc3c2CCC3)c(OC)c1 | -3.54 | -19 | -1.44 | 88.7% | 79.2% | 1.43 | 5.28
24 | Nc1c(S(=O)(=O)c2ccccc2)c2nc3ccccc3nc2n1/N=C/c1ccco1 | -7.84 | -8.93 | -5.63 | 51.5% | 52% | 2.34 | 4.98
